Assay results of several laboratories.
Compare with care: the assays were run in different laboratories.
Target: Serine/threonine-protein kinase MRCK alpha (CDC42BPA, Homo sapiens, UniProt Q5VT25)

Compound	effect on	action	method	concentration	quantity	result
COc1cc(Cl)c(C(=O)N[C@@H](CN[C@H]2CC[C@@H](N)CC2)Cc2ccc(C#N)cc2)cc1-c1ccc(CN[C@H](C)c2ccc(C)cc2)o1	enzyme activity	inhibitor	–	1 µM	remaining activity	99%
CN(C)c1ncnc(-c2ccc3nc(Nc4cc(CN5CCN(C(=O)CC(F)(F)F)CC5)ccn4)[nH]c3c2)c1Cl	cell-free assay	–	competition with immobilised ligand	1 µM	remaining binding	100%
COc1cc2ncnc(Nc3ccc(Oc4ccccc4)c(C)c3C)c2cc1OC	enzyme activity	inhibitor	–	1 µM	inhibition	-6%
N#CCCc1ccc2c(c1)-c1[nH]c3ccc([N+](=O)[O-])cc3c1CC(=O)N2	cell-free assay	–	–	0.5 µM	remaining signal	73.1%
O=C(Nc1cnn(-c2csc(C(=O)NC3COC3)c2)c1)Nc1c(F)cccc1Cl	enzyme activity	inhibitor	–	5 µM	remaining activity	99%
Cc1ccc(C(=O)Nc2ccc(CN3CCN(C)CC3)c(C(F)(F)F)c2)cc1C#Cc1cnc2cccnn12	enzyme activity	inhibitor	–	23.5 nM	remaining activity	99%
CC(C)(C)c1nc(-c2cccc(NS(=O)(=O)c3c(F)cccc3F)c2F)c(-c2ccnc(N)n2)s1	enzyme activity	inhibitor	radiometric	1 µM	remaining activity	88%
O=C(NS(=O)(=O)c1ccc(NCC2CCOCC2)c([N+](=O)[O-])c1)c1ccc(N2CCN(Cc3ccc(C(F)(F)F)cc3-c3ccc(Cl)cc3)CC2)cc1Oc1cnc2[nH]ccc2c1	cell-free assay	–	competition with immobilised ligand	1 µM	remaining binding	96%
O=C1NC(=O)c2cc(Nc3ccc(F)cc3)c(Nc3ccc(F)cc3)cc21	cell-free assay	inhibitor	–	0.5 µM	remaining signal	92.3%
CCOc1cc(-c2nncn2C)ccc1Nc1ncc2cc(C)nc(NCC(C)(C)C)c2n1	enzyme activity	inhibitor	FRET	1 µM	inhibition	< 15%
CCCOc1ccc(OC)c(F)c1C(=O)c1ccc(C(=O)N[C@@H]2CNC[C@H]2NC(=O)c2ccc3[nH]ncc3c2)cc1	enzyme activity	inhibitor	–	0.5 µM	remaining activity	27%
Cc1ccc(NC(=O)c2ccc(C)c(C(F)(F)F)c2)cc1C#Cc1nn(C2CCC(O)CC2)c2ncnc(N)c12 (stereo not shown)	cell-free assay	inhibitor	–	10 µM	remaining signal	101%
N#CC1(c2ccccn2)CCN(Cc2cc(C(=O)N3CCCC3)c(=O)n3ccccc23)CC1	cell-free assay	–	competition with immobilised ligand	1 µM	remaining binding	84%
CNC(=O)c1cc(Oc2ccc(NC(=O)Nc3ccc(Cl)c(C(F)(F)F)c3)cc2)ccn1	enzyme activity	inhibitor	–	10 µM	inhibition	2%
CC(C)(O)c1cncc(-c2nc3ccc(F)cc3n2C2CC2)c1	cell-free assay	–	competition with immobilised ligand	1 µM	remaining binding	100%
Cc1cnc(NC2CCOCC2)nc1-n1cnc(C(=O)NC(CN)c2cc(F)cc(Cl)c2)c1 (stereo not shown)	enzyme activity	inhibitor	radiometric	1 µM	remaining activity	64%
COc1ccc2cc(OCC3(C(=O)O)CN(C(=O)c4ccc(F)cc4)C3)ccc2c1	cell-free assay	–	competition with immobilised ligand	1 µM	remaining binding	100%
Cc1sc(C(=O)NC2COC2)cc1-n1cc(NC(=O)Nc2c(F)cccc2Cl)cn1	enzyme activity	inhibitor	–	10 µM	remaining activity	104%
N#Cc1ccc(Nc2ccc3[nH]c(=O)[nH]c3c2)c(Cl)c1	cell-free assay	–	competition with immobilised ligand	1 µM	remaining binding	100%
Cc1ccc(Nc2nccc(N(C)c3ccc4c(C)n(C)nc4c3)n2)cc1S(N)(=O)=O	enzyme activity	inhibitor	–	0.3 µM	inhibition	9%
c1ccc(N2CCN(Cc3nc4ccccc4[nH]3)CC2)nc1	cell-free assay	–	competition with immobilised ligand	1 µM	remaining binding	100%
CCN(CC)CCNC(=O)c1c(C)[nH]c(/C=C2\C(=O)Nc3ccc(F)cc32)c1C	enzyme activity	inhibitor	–	10 µM	inhibition	10%
